Assay outcomes as filed in PubChem.
INS-1E GSIS act = primary screen for activators of insulin secretion dependent on glucose, INS-1E cells, GLuc reporter luminescence | INS-1E GLuc reporter insulin secretion, 2-3 h | activation, % at 16.6 µM | 370,000 tested, 0.61% active;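 active = lowest replicate activation of at least 40%, so every replicate reaches that level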;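 note: 0% = median of neutral control wells and 100% = median of IBMX positive control wells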
PAX8 reporter = lowers PAX8-driven luciferase in RMG-I cells | RMG-I TPO-luciferase reporter, SteadyGlo, 24 h | inhibition, % at 12.6 µM | 360,000 tested, 1.2% active | AID 652154;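 active = mean replicate inhibition at least 60% with every replicate also reaching 60%; inconclusive = only one of the two criteria is met; inactive = mean below 60% and not all replicates reaching 60%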;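 note: luciferase light reporting Pax8 driven TPO promoter activity; plate controls were median of neutral control wells for no effect and mitoxantrone controls for full effect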
CDK5 p35 inh = CDK5/p35 (human) kinase inhibition | Recombinant CDK5/p35, ADP-Glo luminescence, 60 min | 330,000 tested, 0.01% active | AID 488839 | Q00535+Q15078 | inhibition, % at 10 µM;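 active = highest replicate inhibition of at least 50% and at least 75% of replicates reaching 50%; inconclusive = only one of the two criteria met; inactive = both criteria failed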;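 note: plate controls were DMSO neutral control for no effect and GW8510 at 10 µM for full effect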
Target sequence (Q00535 whole entry, looked up): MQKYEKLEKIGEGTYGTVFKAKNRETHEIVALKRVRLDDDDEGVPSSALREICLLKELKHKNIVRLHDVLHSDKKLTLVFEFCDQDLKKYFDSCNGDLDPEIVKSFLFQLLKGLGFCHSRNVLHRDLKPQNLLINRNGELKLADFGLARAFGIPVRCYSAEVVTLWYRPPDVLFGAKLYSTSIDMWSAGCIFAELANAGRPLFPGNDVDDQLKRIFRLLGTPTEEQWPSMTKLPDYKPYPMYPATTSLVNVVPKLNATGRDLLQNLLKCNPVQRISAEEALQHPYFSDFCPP
Target sequence (Q15078 whole entry, looked up): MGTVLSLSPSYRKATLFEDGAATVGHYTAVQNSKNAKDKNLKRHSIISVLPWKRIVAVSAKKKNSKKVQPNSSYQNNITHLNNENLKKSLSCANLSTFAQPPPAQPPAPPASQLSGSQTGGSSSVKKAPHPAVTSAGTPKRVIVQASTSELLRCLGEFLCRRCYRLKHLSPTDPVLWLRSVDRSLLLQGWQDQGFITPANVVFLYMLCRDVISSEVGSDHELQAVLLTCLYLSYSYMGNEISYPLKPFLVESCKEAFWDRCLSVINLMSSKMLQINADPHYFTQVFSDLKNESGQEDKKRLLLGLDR
dFosB act = mouse delta FosB homodimer activation. P13346. purified delta FosB, TAMRA-CDK5 oligo fluorescence polarization; percent of positive-control signal above neutral wells. activation, % at 25 µM. 340,000 tested, 0.99% active. AID 493131;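 active = mean activation above about 17%, with every replicate also reaching it, limit read from the data, passing the limit was not always enough; inconclusive = only one of the two conditions met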
HIV Env fusion = HIV envelope-mediated fusion inhibition. AID 651610. 360,000 tested, 1.1% active. HeLa-JRFL Env/CEM21 cell fusion, luciferase. inhibition, % at 12.3 µM;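 active = mean replicate inhibition score of at least 50 and every replicate individually at or above 50; inconclusive = only one of the two criteria met; inactive = mean below 50 and not all replicates reaching 50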;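 note: 0% = plate neutral controls and 100% = maraviroc near 300 nM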
Cneo AK release = causes C. neoformans cell lysis; adenylate kinase release luminescence, 4 h; normalised: neutral wells 0, clomiphene wells 100; lysis activity, % at 15 µM; 360,000 tested, 0.2% active;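 active = mean lysis activity across replicates of at least 80%, whatever share of replicates individually reach that level; inactive = mean lysis activity below 80%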
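Assay system: C. neoformans cells. Amount: yeast cell density of 5 × 10^6 cells/mL. Technique: AK luminescence. Buffer or medium: YPD. Times: static 4 h at 37 °C with compound, 1 h detection. Dosing: single-point compound dose. Read-out: lysis from increased AK signal.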
* marks the source's active call; other numbers are inactive results; u = inconclusive; x = no result shown; [ ] = dose if it differs, or a comment. Shown are actives, neighbours in structure and some others; about 2.9% of the full set was active somewhere.

SMILES	INS-1E GSIS act	PAX8 reporter	CDK5 p35 inh	dFosB act	HIV Env fusion	Cneo AK release
C[C@@H]1CCCCO[C@H](CN(C)S(=O)(=O)c2cccs2)[C@H](C)CN([C@@H](C)CO)C(=O)c2cc(NC(=O)CCC(F)(F)F)ccc2O1	-24	110*	x	x	0[16.7 µM]	1
CC(C)C#Cc1ccc([C@H]2[C@H](CO)N3C(=O)CN(C(=O)Cc4cccnc4)C[C@@H]23)cc1	-2	x	x	x	x	x
CN1CCN(C(c2ccc(F)cc2)c2ccc3cccnc3c2O)CC1 (configuration not stated)	x	x	x	3	x	1
Cc1ccc(S(=O)(=O)Nc2ccc3c(c2)C(=O)N([C@H](C)CO)C[C@@H](C)[C@H](CN(C)Cc2ccc(C(F)(F)F)cc2)OCCCC[C@@H](C)O3)cc1	-5	102*	x	x	65*[16.7 µM]	118*
COc1ccc(/C=N/NC(=S)NCCc2ccccc2)cc1	6	18	0	1	10	11
CCCC#Cc1cnc2c(c1)C(=O)N([C@H](C)CO)C[C@@H](C)[C@H](CN(C)Cc1ccncc1)O2	29	-11	x	x	-2[16.7 µM]	4
C=CCn1c(C)nnc1SCC(=O)NC1CCCCC1	0	-6	1	5	-10	1
Cc1noc(C)c1NC(=O)N(C)C[C@H]1Oc2c(NC(=O)NC3CCCCC3)cccc2C(=O)N([C@@H](C)CO)C[C@@H]1C	0	x	x	x	-23[16.7 µM]	-2
C[C@@H]1CN([C@H](C)CO)C(=O)c2cc(C3=CCCCC3)cnc2O[C@H]1CN(C)C(=O)c1cccc(F)c1	-22	2	x	x	-10[16.7 µM]	2
C[C@H]1CN([C@@H](C)CO)C(=O)c2c(c3ccccc3n2C)-c2ccccc2CO[C@H]1CN(C)Cc1cccc(F)c1	-29	6	x	x	67*	1
Cc1ccc(N(C(C)C(=O)O)S(=O)(=O)c2c(C)[nH]c(=O)[nH]c2=O)cc1 (configuration not stated)	6	7	1	16*	-12	0
COc1cccc(C#Cc2ccc([C@@H]3[C@@H](C#N)N(C(=O)C4CCCC4)[C@@H]3CO)cc2)c1	-12	x	x	x	x	x
Cc1cc(CN(C)C(=O)CC2C(=O)NCCN2Cc2c(F)cccc2Cl)n[nH]1 (configuration not stated)	14	-18	0	-9	65*	x
CCN1CCN(Cc2ccc(NC(=O)c3cc(NC(=O)c4cc(C)on4)cc(OC)c3)cc2C(F)(F)F)CC1	-1	12	0	-12	x	3
COc1ccc(CN(C)C[C@H]2Oc3ccc(NC(=O)CCN4CCOCC4)cc3C(=O)N([C@@H](C)CO)C[C@@H]2C)cc1	5	5	x	x	-11[16.7 µM]	1
O=C(O)C(=Cc1ccccc1)Cc1ccccc1	41*	-2	0	5	-2	-3
COc1ccc(CN(C)C[C@@H]2OCCCC[C@H](C)Oc3ccc(NC(=O)Nc4ccc(C(F)(F)F)cc4)cc3C(=O)N([C@H](C)CO)C[C@@H]2C)cc1	-10	108*	x	x	22[16.7 µM]	5
C/C=C/c1ccccc1[C@@H]1[C@@H](C#N)N(c2nc(CC)cs2)[C@H]1CO	-4	x	x	x	x	x
Cc1ccc(/C=N/Nc2cccc(C(=O)O)c2)s1	23	53	2	-8	40	2
COc1cc2[nH]c(=O)n3nc(-c4ccccc4)nc3c2cc1OC	x	x	-2	-33	x	x
Cn1c(CCN2CCN(c3ccccn3)CC2)nc2cc(NC(=O)COc3ccc(Cl)cc3)ccc21	4	67*	0	-1	11	0
CC(CN(C)Cc1ccccc1)OC(=O)c1ccccc1F (configuration not stated)	49*	6	-5	1	0	-7
COc1ccc(Cl)cc1NC(=O)CN(C)CC(=O)Nc1ccccc1-c1ccccc1	-19	19	-2	-11	63*	0
CCOc1ccc(OCC(=O)Nc2cc(Cl)ccc2-n2cncn2)cc1	x	-21	x	x	16	-3
O=S(=O)(N[C@H]1CC[C@H](CCn2cc(C3(O)CCCC3)nn2)O[C@H]1CO)c1ccccc1	-12	2	x	x	25[16.7 µM]	7
SMILES	INS-1E GSIS act	PAX8 reporter	CDK5 p35 inh	dFosB act	HIV Env fusion	Cneo AK release
O=C(Nc1cc(F)ccc1F)N1C[C@@H]2[C@H](c3ccccc31)[C@H](CO)N2Cc1cccnc1	5	-31	x	x	x	38
Cc1ccc(-c2[nH]ncc2/C=N/n2c(COc3ccccc3C)nc3ccccc3c2=O)cc1	197*	-27	-1	-9	1	0
C[C@@H]1CCCCO[C@H](CN(C)C(=O)Nc2ccccc2)[C@@H](C)CN([C@@H](C)CO)C(=O)c2cc(NC(=O)CCC(F)(F)F)ccc2O1	-5	-13	x	x	-97[16.7 µM]	0
Cc1ccn2cc(-c3cnoc3C)nc2c1	x	-107	1	2	-88	-1
Cc1cccc(-n2nc(C(=O)c3ccco3)cc(-c3nc4ccccc4[nH]3)c2=N)c1	1	12	-1	34*	-17	1
C=C1C(=O)OC2CC1C(O)CC(C)=CCCC(C)=CC(O)CC2C (configuration not stated)	x	101*	2	-15	23	x
C[C@H](O)C#Cc1ccc2c(c1)O[C@H](CN(C)Cc1ccc(-c3ccccc3)cc1)[C@@H](C)CN([C@H](C)CO)S2(=O)=O	-9	80*	x	x	x	2
COc1ccc(C2=Nn3c(nnc3-c3ccccc3OC)SC2)cc1OCC1CC1	50*	78*	-1	-9	-94	2
COc1ccc(S(=O)(=O)N(C)C[C@H]2OCCCC[C@H](C)Oc3ccc(NS(=O)(=O)c4ccc(Cl)cc4)cc3C(=O)N([C@@H](C)CO)C[C@@H]2C)cc1	-11	23	x	x	x	x
Cc1noc(C)c1NC(=O)N[C@H]1CC[C@@H](CC(=O)Nc2ccccc2)O[C@H]1CO	14	x	x	x	-9[16.7 µM]	-2
C[C@@H]1CN([C@H](C)CO)C(=O)c2ccccc2-c2ccccc2CO[C@@H]1CN(C)S(=O)(=O)c1ccccc1C#N	-1	-25	x	x	-10[16.7 µM]	-5
COc1cccc(OCCn2cc(C(=O)c3ccco3)c3ccccc32)c1	x	x	2	-12	66*	-5
CC1(C(=O)NS(=O)(=O)c2ccc(C#N)cc2)CCN1C(=O)C1(c2ccccc2)CCCC1 (configuration not stated)	99*	-4	x	x	26	-1
CC(=O)Nc1ccccc1-c1nnn(CC(=O)Nc2ccc3c(c2)OCCO3)n1	-12	5	2	0	-8	1
O=C(Cc1ccccn1)N[C@H]1CC[C@H](CCn2cc(-c3ccccc3)nn2)O[C@@H]1CO	17	79*	x	x	-1[16.7 µM]	-12
